Sampled rows, rich in hits. Any-hit rate of the full collection: about 3.9%.
UPR XBP1 act = adaptive UPR (XBP1) activation | 330,000 compounds, 0.33% hits | activation, % at 20 µM | CHO-XBP1 luciferase reporter, IRE1-XBP1 UPR activation, luminescence; percent of tunicamycin response, DMSO as zero;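 active = versus positive control, 20 µM dose yields 30% or more activation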
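Material – CHO cell line with stable XBP1 luciferase reporter · Buffer or medium – F12 plus 10% FBS · Compound – single point, 20 µM final compound, 1% DMSO · Schedule – 16-18 h cell attachment at 37 °C, then 6 h compound exposure · Signal – Steady-Glo luminescence read · Benchmarks – high control tunicamycin 10 µg/mL final, low control DMSO vehicle only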
Jurkat NFkB inh = lowers PMA/ionomycin-induced NF-kB signal in Jurkat cells. 330,000 compounds, 0.53% hits. inhibition, % at 4 µM. PMA/ionomycin-induced NF-kB luciferase reporter, luminescence; in the data active = inhibition above about 50%
UPR CHOP act = apoptotic UPR (CHOP) activation | CHO-CHOP luciferase reporter, luminescence; percent of tunicamycin response over DMSO baseline | AID 449763 | 330,000 compounds, 0.34% hits | activation, % at 10 µM;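 active = at 10 µM dose, activation of 40% or more, normalized to positive control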
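System: CHO-CHOP luciferase reporter cell line; amount: 500 cells/well; buffer or medium: F12 medium containing 10% fetal bovine serum; incubation: 6 h compound exposure at 37 °C after overnight seeding; measured by: luciferase luminescence after 10 min with Steady-Glo reagent; evaluation: % reporter activation, DMSO baseline versus tunicamycin full activation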
Gli-Sufu antag = blocks Gli-Sufu signaling in a luciferase reporter; Sufu-KO-LIGHT fibroblasts, Gli luciferase reporter luminescence; inhibition, % at 5 µM; 340,000 compounds, 0.74% hits;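 active = inhibition above about 55%, limit read from the data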
697 NFkB inh = lowers PMA/ionomycin-induced NF-kB signal in 697 B cells; 697 B-cell NF-kB luciferase reporter, 16 h; inhibition, % at 4 µM; 330,000 compounds, 0.33% hits; AID 435022; in the data active = inhibition above about 35%
CHOP inhibitor = blocks CHOP induction under ER stress; CHO-K1 CHOP-promoter luciferase, tunicamycin-induced, 15-18 h; inhibition, % at 10 µM; 220,000 compounds, 3.8% hits; AID 2732;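 active = compounds that reduced the stress-induced luciferase reporter signal by more than about 70% of percent inhibition, limit read from the data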
CHOP inh conf = confirmation of CHOP induction inhibitors. AID 504437. CHO-CHOP promoter luciferase reporter, tunicamycin-induced, luminescence. shares compounds with CHOP inhibitor. inhibition, % at 10 µM. 2,100 compounds, 45% hits;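 active = mean of three repeat readings of reporter signal inhibition above a set limit, cut at about 70% in these data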
Numbers stand for hits.

Cc1ccc2oc(-c3cccc(NC(=O)c4cc(-n5cnnc5)ccc4Cl)c3)nc2c1 was read as UPR XBP1 act inactive, Jurkat NFkB inh inactive, UPR CHOP act inactive, Gli-Sufu antag inactive, 697 NFkB inh inactive, CHOP inhibitor 101.7 and CHOP inh conf inactive.
For CCn1cc(Cl)c(C(=O)N2N=C(c3ccc4ccccc4c3)CC2c2ccccc2O)n1 (configuration not stated) the results were UPR XBP1 act inactive, Jurkat NFkB inh inactive, UPR CHOP act inactive, Gli-Sufu antag inactive, 697 NFkB inh inactive, CHOP inhibitor 97 and CHOP inh conf inactive.
CC(C)C(NC(=O)CN1C(=O)c2ccccc2S1(=O)=O)C(C)C was read as UPR XBP1 act inactive, Jurkat NFkB inh inactive, UPR CHOP act inactive, Gli-Sufu antag inactive, 697 NFkB inh inactive and CHOP inhibitor inactive.
For CCCCn1c(/N=C/c2c[nH]c3ccccc23)nc2ccccc21 the results were UPR XBP1 act inactive, Jurkat NFkB inh inactive, UPR CHOP act inactive, Gli-Sufu antag inactive, 697 NFkB inh inactive, CHOP inhibitor 111 and CHOP inh conf 117.
O=C(N/C(=C/c1cccc(Br)c1)c1nc(=S)[nH][nH]1)c1ccccc1 was read as UPR XBP1 act inactive, Jurkat NFkB inh inactive, UPR CHOP act inactive, Gli-Sufu antag inactive, 697 NFkB inh inactive and CHOP inhibitor inactive.
For CN(CCC#N)c1ccc(/C=C(\C#N)c2ccccn2)cc1 the results were UPR XBP1 act inactive, Jurkat NFkB inh inactive, UPR CHOP act inactive, Gli-Sufu antag inactive, 697 NFkB inh inactive and CHOP inhibitor inactive.
`Cn1ncc(SCc2ccccc2)c(Cl)c1=O` gave UPR XBP1 act inactive, Jurkat NFkB inh inactive, UPR CHOP act inactive, Gli-Sufu antag inactive, 697 NFkB inh inactive and CHOP inhibitor inactive.
`Cc1ccc(C(C(=O)NC2CCCCC2)N(C(=O)Cc2c[nH]c3ccccc23)c2ccccc2C)o1` (configuration not stated) gave UPR XBP1 act inactive, Jurkat NFkB inh inactive, UPR CHOP act inactive, Gli-Sufu antag inactive, 697 NFkB inh inactive, CHOP inhibitor 100 and CHOP inh conf 86.
COc1ccc(N(CC(=O)Nc2cccc(C)c2)S(=O)(=O)c2c(C)noc2C)cc1 was read as UPR XBP1 act inactive, Jurkat NFkB inh inactive, UPR CHOP act inactive, Gli-Sufu antag inactive and 697 NFkB inh inactive.
Screening CCc1cc(=O)oc2cc(C)cc(OC(C)C(=O)NCCCN3CCCC3=O)c12 (configuration not stated) returned UPR XBP1 act inactive, Jurkat NFkB inh inactive, UPR CHOP act inactive, Gli-Sufu antag inactive and 697 NFkB inh inactive.
Screening CCc1cc(-c2[nH]ncc2-c2ccc(OC)cc2)c(O)cc1O returned UPR XBP1 act inactive, Jurkat NFkB inh inactive, UPR CHOP act inactive, Gli-Sufu antag inactive and 697 NFkB inh inactive.
Screening COc1cc([C@@H]2c3cc4c(cc3[C@@H](O)[C@@H](CO)[C@@H]2CO)OCO4)cc(OC)c1O[Si](C)(C)C(C)(C)C returned UPR XBP1 act inactive, Jurkat NFkB inh inactive, UPR CHOP act inactive, 697 NFkB inh inactive, CHOP inhibitor 100.2 and CHOP inh conf 117.1.
For O=C(Cc1ccccc1)NNC(=O)c1ccc(Br)o1 the results were UPR XBP1 act inactive, Jurkat NFkB inh inactive, UPR CHOP act inactive, Gli-Sufu antag inactive and 697 NFkB inh inactive.
Screening CC[C@]1(C(=O)OC)[C@H]2C(=O)N(C)C(=O)[C@H]2[C@H]2CN(C)C(=NC)N21 returned UPR XBP1 act inactive, UPR CHOP act inactive, Gli-Sufu antag inactive and 697 NFkB inh inactive.
For COc1ccc(C(=O)/C=C/C(=O)N(CC(=O)NC2CCCCC2)Cc2ccc(F)cc2)c(O)c1 the results were Gli-Sufu antag inactive, CHOP inhibitor 108 and CHOP inh conf 140.
`O=C(CN1CCN(C(=O)C2CCCO2)CC1)Nc1cc(C(F)(F)F)ccc1Cl` (configuration not stated) gave UPR XBP1 act inactive, Jurkat NFkB inh inactive, UPR CHOP act inactive, Gli-Sufu antag inactive and 697 NFkB inh inactive.
Cc1ccc(S(=O)(=O)Nc2ccc(Cl)cc2)cc1NC(=O)c1cc2c(s1)CCCC2 was read as UPR XBP1 act inactive, Jurkat NFkB inh inactive, UPR CHOP act inactive, Gli-Sufu antag inactive, 697 NFkB inh inactive, CHOP inhibitor 103.5 and CHOP inh conf inactive.
For CCOc1ccc(S(=O)(=O)N2CCC(C(=O)NCCc3ccccc3)CC2)cc1 the results were UPR XBP1 act inactive, Jurkat NFkB inh inactive, UPR CHOP act inactive, Gli-Sufu antag inactive and 697 NFkB inh inactive.
`Cc1ccccc1CCN(C(=O)Cn1nnc2ccccc21)C(C(=O)NC(C)(C)C)c1ccsc1` (configuration not stated) gave UPR XBP1 act inactive, Jurkat NFkB inh inactive, UPR CHOP act inactive, Gli-Sufu antag inactive, 697 NFkB inh inactive, CHOP inhibitor 98 and CHOP inh conf inactive.
`COC(=O)/C(=C1/Oc2ccc(C(C)(C)C)cc2S1)C(F)(F)F` gave UPR XBP1 act inactive, Jurkat NFkB inh inactive, UPR CHOP act inactive, Gli-Sufu antag inactive, 697 NFkB inh inactive and CHOP inhibitor inactive.
CCOc1ccccc1CN1CCNC(=O)C1CC(=O)NCc1cc(C)n(C)n1 (configuration not stated) was read as UPR XBP1 act inactive, Jurkat NFkB inh inactive, UPR CHOP act inactive, Gli-Sufu antag inactive and 697 NFkB inh inactive.
Cc1ccc(-c2cc3c(nn2)-c2ccccc2C3=O)cc1 was read as UPR XBP1 act inactive, Jurkat NFkB inh inactive, UPR CHOP act inactive, Gli-Sufu antag inactive, 697 NFkB inh inactive, CHOP inhibitor 101 and CHOP inh conf 108.
Screening COc1cc(CNCc2ccccn2)ccc1OCc1ccc(Cl)cc1Cl returned UPR XBP1 act inactive, Jurkat NFkB inh inactive, UPR CHOP act inactive, Gli-Sufu antag inactive, 697 NFkB inh inactive, CHOP inhibitor 98.1 and CHOP inh conf 106.1.
O=C(O)c1ccc(Oc2ccc(C(F)(F)F)cn2)cc1 was read as UPR XBP1 act inactive, Jurkat NFkB inh inactive, UPR CHOP act inactive, Gli-Sufu antag inactive, 697 NFkB inh inactive and CHOP inhibitor inactive.
`NC(=O)c1ccccc1NC(=O)/C=C/c1ccccc1` gave UPR XBP1 act inactive, Jurkat NFkB inh inactive, UPR CHOP act inactive, Gli-Sufu antag inactive, 697 NFkB inh inactive and CHOP inhibitor inactive.
Screening Cc1cc(C)c2c(c1)/C(=C/C(=O)c1ccc(Br)s1)C(=O)N2 returned UPR XBP1 act inactive, Jurkat NFkB inh inactive, UPR CHOP act inactive, Gli-Sufu antag inactive, 697 NFkB inh inactive, CHOP inhibitor 109.8 and CHOP inh conf inactive.
For CCCC#Cc1ccc2c(c1)COc1c3ccccc3nn1-2 the results were UPR XBP1 act inactive, Jurkat NFkB inh inactive, UPR CHOP act inactive, Gli-Sufu antag inactive and 697 NFkB inh inactive.

Screening data deposited in PubChem by several laboratories.
